Test [1] concerns the target T1, Stromelysin-2 (Homo sapiens, UniProt P09238). The test is described as follows: Inhibition of MMP10 (unknown origin) assessed as residual activity at 10 uM using (5-FAM/QX) FRET peptide as substrate by fluorescence assay relative to control. The method in brief: (§1)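 Residual enzyme activity read at a single 10 μM inhibitor concentration, in duplicate. Fluorescence assay on cleavage of the QXL520/5-FAM FRET peptide. Buffer was 50 mM HEPES pH 7.5 with 10 mM CaCl₂, 0.01% Brij-35 and 0.1 mg/ml BSA. GM6001 served as control inhibitor. Same assay system as the IC50 determinations.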
Target sequence in this assay (P09238 99-476 limits assumed): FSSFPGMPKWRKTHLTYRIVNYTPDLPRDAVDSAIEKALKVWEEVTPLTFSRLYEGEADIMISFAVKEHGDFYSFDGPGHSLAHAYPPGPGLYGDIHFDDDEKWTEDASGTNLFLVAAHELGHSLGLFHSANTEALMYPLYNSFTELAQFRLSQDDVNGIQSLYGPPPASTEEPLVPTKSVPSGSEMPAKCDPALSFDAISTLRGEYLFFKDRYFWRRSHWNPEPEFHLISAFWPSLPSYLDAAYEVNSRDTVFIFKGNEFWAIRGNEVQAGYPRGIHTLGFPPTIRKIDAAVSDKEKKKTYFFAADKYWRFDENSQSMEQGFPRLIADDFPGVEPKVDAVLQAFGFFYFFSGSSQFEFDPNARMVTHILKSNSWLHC

In test [2] the target is T2, Collagenase 3 (Homo sapiens, UniProt P45452). Kind of test: Inhibition of C-terminal tagged human recombinant MMP13 catalytic domain expressed in Escherichia coli assessed as residual activity at 10 uM using (5-FAM/QX) FRET peptide as substrate by fluorescence assay relative to control. The method in brief: as §1
Test [3] has as its target T1, Stromelysin-2. The test is described as follows: Inhibition of MMP10 (unknown origin) assessed using (5-FAM/QX) FRET peptide as substrate by fluorescence assay. An outline of the steps:
(§2)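 IC50 from 10 concentrations in 3-fold dilution, starting at 10 μM or 100 μM, with two to six replicates. Run only for compounds leaving under 20% residual activity at 10 μM. Fluorescence read-out of QXL520/5-FAM FRET peptide cleavage in 50 mM HEPES pH 7.5, 10 mM CaCl₂, 0.01% Brij-35 and 0.1 mg/ml BSA. Four-parameter least-squares fit; GM6001 as control.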
Target sequence in this assay (P09238 whole entry): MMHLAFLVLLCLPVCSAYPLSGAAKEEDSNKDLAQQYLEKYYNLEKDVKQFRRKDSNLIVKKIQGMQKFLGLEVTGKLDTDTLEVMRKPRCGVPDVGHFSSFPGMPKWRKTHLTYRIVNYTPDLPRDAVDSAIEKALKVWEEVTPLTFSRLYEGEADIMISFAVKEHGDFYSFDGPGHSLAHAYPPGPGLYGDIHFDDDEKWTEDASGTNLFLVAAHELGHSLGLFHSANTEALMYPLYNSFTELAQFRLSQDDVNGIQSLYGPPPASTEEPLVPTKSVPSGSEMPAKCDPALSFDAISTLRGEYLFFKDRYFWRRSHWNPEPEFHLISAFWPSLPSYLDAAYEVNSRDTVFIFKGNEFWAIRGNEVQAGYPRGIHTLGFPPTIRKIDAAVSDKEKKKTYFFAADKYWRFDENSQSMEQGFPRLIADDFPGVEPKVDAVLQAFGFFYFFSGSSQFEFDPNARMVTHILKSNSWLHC

Test [4] has as its target T2, Collagenase 3. The test is described as follows: Inhibition of C-terminal tagged human recombinant MMP13 catalytic domain expressed in Escherichia coli using (5-FAM/QX) FRET peptide as substrate by fluorescence assay. The method in brief: as §2

As to `COc1cc(CNC(=O)C#Cc2cn(Cc3ccc(C(=O)N[C@@H](C)C(=O)O)cc3)c(=O)[nH]c2=O)ccc1F`, the Activity at Stromelysin-2 [1] came to 28.5%; on Collagenase 3 [2], 0.8%.

In the case of `CNC(=O)c1ccc(Cn2cc(C#CC(=O)NCc3ccc(F)c(OC)c3)c(=O)[nH]c2=O)cc1`, the values for the Activity at Stromelysin-2 [1] and at Collagenase 3 [2] were 15.4% and 7.5%, respectively. Moreover, the IC50 is 635 nM at Stromelysin-2 [3] (read-out: IC50), 479 to 832 nM at Stromelysin-2 [3] (read-out: pIC50 (converted)), 86 nM at Collagenase 3 [4] (read-out: IC50) and 67.6 to 112 nM on Collagenase 3 [4] (read-out: pIC50 (converted)).

`COC(=O)[C@H](C)NC(=O)c1ccc(Cn2cc(C#CC(=O)NCc3ccc(F)c(OC)c3)c(=O)[nH]c2=O)cc1`: the values for the Activity on Stromelysin-2 [1] and on Collagenase 3 [2] were 15.5% and 2.5%, respectively. Moreover, the IC50 at Stromelysin-2 [3] (read-out: IC50) was 751 nM; on Stromelysin-2 [3] (read-out: pIC50 (converted)), 490 to 1070 nM; on Collagenase 3 [4] (read-out: IC50), 149 nM; on Collagenase 3 [4] (read-out: pIC50 (converted)), 102 to 195 nM.

`COc1cccc(CNC(=O)c2nc3scc(COCc4ccc(C(=O)O)cc4)c3c(=O)[nH]2)c1` [T-26c]: the IC50 was 358 nM on Stromelysin-2 [3] (read-out: IC50), 309 to 407 nM on Stromelysin-2 [3] (read-out: pIC50 (converted)), 0.19 nM on Collagenase 3 [4] (read-out: IC50) and 0.138 to 0.275 nM at Collagenase 3 [4] (read-out: pIC50 (converted)).

Turning to `COc1cc(CNC(=O)C#Cc2cn(Cc3ccc(C(=O)NC(C)C)cc3)c(=O)[nH]c2=O)ccc1F`, the figures for the Activity at Stromelysin-2 [1] and at Collagenase 3 [2] were 56.6% and 14.2%, respectively.

Regarding `COc1cc(CNC(=O)C#Cc2cn(Cc3ccc(C(=O)N[C@H](CO)C(=O)O)cc3)c(=O)[nH]c2=O)ccc1F`, the Activity was found to be 77% at Stromelysin-2 [1] and 5.6% at Collagenase 3 [2].

For the compound `COc1cc(CNC(=O)C#Cc2cn(Cc3ccc(C(=O)N[C@H](C)C(=O)O)cc3)c(=O)[nH]c2=O)ccc1F`, the figures for the Activity at Stromelysin-2 [1] and at Collagenase 3 [2] were 26.6% and 0.4%, respectively.

As to `COc1cc(CNC(=O)C#Cc2cn(Cc3ccc(S(N)(=O)=O)cc3)c(=O)[nH]c2=O)ccc1F`, the Activity came to 19.1% at Stromelysin-2 [1] and 3.9% on Collagenase 3 [2]. For the same compound, the IC50 was 7380 nM on Stromelysin-2 [3] (read-out: IC50), 4790 to 18200 nM at Stromelysin-2 [3] (read-out: pIC50 (converted)), 258 nM at Collagenase 3 [4] (read-out: IC50) and 204 to 324 nM at Collagenase 3 [4] (read-out: pIC50 (converted)).

Take `COc1cc(CNC(=O)C#Cc2cn(Cc3ccc(C(=O)N[C@@H](CO)C(=O)O)cc3)c(=O)[nH]c2=O)ccc1F`: the Activity on Stromelysin-2 [1] was determined as 10.4%; on Collagenase 3 [2], 0.8%. Also, the IC50 on Stromelysin-2 [3] (read-out: IC50) is 705 nM; at Stromelysin-2 [3] (read-out: pIC50 (converted)) it was 501 to 832 nM; on Collagenase 3 [4] (read-out: IC50), 14 nM; on Collagenase 3 [4] (read-out: pIC50 (converted)), 7.76 to 15.1 nM.

As to `COC(=O)[C@H]1CCCN1C(=O)c1ccc(Cn2cc(C#CC(=O)NCc3ccc(F)c(OC)c3)c(=O)[nH]c2=O)cc1`, the Activity at Stromelysin-2 [1] came to 17.5%; on Collagenase 3 [2] it was 1.8%. Further, the IC50 was 2050 nM on Stromelysin-2 [3] (read-out: IC50), 1260 to 4900 nM at Stromelysin-2 [3] (read-out: pIC50 (converted)), 175 nM at Collagenase 3 [4] (read-out: IC50) and 209 to 219 nM on Collagenase 3 [4] (read-out: pIC50 (converted)).

On to `COc1cc(CNC(=O)C#Cc2cn(Cc3ccc(S(=O)(=O)N4CCOCC4)cc3)c(=O)[nH]c2=O)ccc1F`, for which the Activity at Stromelysin-2 [1] amounted to 15.7%; at Collagenase 3 [2], 1.2%. The IC50 was 1930 nM at Stromelysin-2 [3] (read-out: IC50), 759 to 1700 nM on Stromelysin-2 [3] (read-out: pIC50 (converted)), 66 nM on Collagenase 3 [4] (read-out: IC50) and 16.2 to 36.3 nM at Collagenase 3 [4] (read-out: pIC50 (converted)).

In the case of `COc1cc(CNC(=O)C#Cc2cn(Cc3ccc(S(=O)(=O)N(C)C)cc3)c(=O)[nH]c2=O)ccc1F`, the Activity at Stromelysin-2 [1] worked out at 47.9%; on Collagenase 3 [2], 5.8%.

For the compound `COc1cc(CNC(=O)C#Cc2cn(Cc3ccc(C(=O)NC(C)(C)C)cc3)c(=O)[nH]c2=O)ccc1F`, the Activity at Stromelysin-2 [1] was determined as 55.7%; at Collagenase 3 [2], 13.3%.

In the case of `COc1cc(CNC(=O)C#Cc2cn(Cc3ccc(S(=O)(=O)NC4CC4)cc3)c(=O)[nH]c2=O)ccc1F`, the Activity on Stromelysin-2 [1] is 19.6%; on Collagenase 3 [2], 2.2%. In addition, the IC50 on Stromelysin-2 [3] (read-out: IC50) was 110 nM; on Stromelysin-2 [3] (read-out: pIC50 (converted)) it was 67.6 to 112 nM; at Collagenase 3 [4] (read-out: IC50) it was 14 nM; at Collagenase 3 [4] (read-out: pIC50 (converted)), 10.2 to 11.7 nM.

As to `COc1cc(CNC(=O)C#Cc2cn(Cc3ccc(C(N)=O)cc3)c(=O)[nH]c2=O)ccc1F`, the figures for the Activity on Stromelysin-2 [1] and on Collagenase 3 [2] were 13.9% and 4.4%, respectively. For the same compound, the IC50 on Stromelysin-2 [3] (read-out: IC50) was 1210 nM; at Stromelysin-2 [3] (read-out: pIC50 (converted)), 4790 to 18200 nM; on Collagenase 3 [4] (read-out: IC50), 111 nM; on Collagenase 3 [4] (read-out: pIC50 (converted)), 77.6 to 162 nM.

Regarding `COc1cc(CNC(=O)C#Cc2cn(Cc3ccc(S(=O)(=O)NC(C)C)cc3)c(=O)[nH]c2=O)ccc1F`, the Activity on Stromelysin-2 [1] stood at 10.2%; at Collagenase 3 [2], 2.2%. Besides, the IC50 on Stromelysin-2 [3] (read-out: IC50) is 147 nM; at Stromelysin-2 [3] (read-out: pIC50 (converted)) it was 67.6 to 141 nM; at Collagenase 3 [4] (read-out: IC50), 25 nM; on Collagenase 3 [4] (read-out: pIC50 (converted)) it was 15.1 to 34.7 nM.

For the compound `COC(=O)CNS(=O)(=O)c1ccc(Cn2cc(C#CC(=O)NCc3ccc(F)c(OC)c3)c(=O)[nH]c2=O)cc1`, the values for the Activity at Stromelysin-2 [1] and on Collagenase 3 [2] were 14.3% and 2.1%, respectively. The IC50 is 485 nM on Stromelysin-2 [3] (read-out: IC50), 245 to 437 nM on Stromelysin-2 [3] (read-out: pIC50 (converted)), 32 nM on Collagenase 3 [4] (read-out: IC50) and 15.1 to 34.7 nM at Collagenase 3 [4] (read-out: pIC50 (converted)).

Turning to `COc1cc(CNC(=O)C#Cc2cn(Cc3ccc(C(=O)N4CCC[C@@H]4C(=O)O)cc3)c(=O)[nH]c2=O)ccc1F`, the Activity at Stromelysin-2 [1] came to 68.9%; at Collagenase 3 [2], 1.9%.

In the case of `COc1cc(CNC(=O)C#Cc2cn(Cc3ccc(C(=O)NC4CC4)cc3)c(=O)[nH]c2=O)ccc1F`, the Activity amounted to 30.8% on Stromelysin-2 [1] and 5.9% on Collagenase 3 [2].

As to `CNS(=O)(=O)c1ccc(Cn2cc(C#CC(=O)NCc3ccc(F)c(OC)c3)c(=O)[nH]c2=O)cc1`, the figures for the Activity on Stromelysin-2 [1] and at Collagenase 3 [2] were 12.8% and 1.8%, respectively. Further, the IC50 at Stromelysin-2 [3] (read-out: IC50) was 531 nM; on Stromelysin-2 [3] (read-out: pIC50 (converted)), 407 to 676 nM; at Collagenase 3 [4] (read-out: IC50), 35 nM; at Collagenase 3 [4] (read-out: pIC50 (converted)) it was 25.7 to 40.7 nM.

`COC(=O)c1ccc(Cn2cc(C#CC(=O)NCc3ccc(F)c(OC)c3)c(=O)[nH]c2=O)cc1`: the results for the Activity on Stromelysin-2 [1] and on Collagenase 3 [2] were 18% and 4.6%, respectively. The IC50 on Stromelysin-2 [3] (read-out: IC50) is 506 nM; at Stromelysin-2 [3] (read-out: pIC50 (converted)), 457 to 562 nM; at Collagenase 3 [4] (read-out: IC50), 128 nM; at Collagenase 3 [4] (read-out: pIC50 (converted)), 100 to 158 nM.

Take `COc1cc(CNC(=O)C#Cc2cn(Cc3ccc(C(=O)N(C)C)cc3)c(=O)[nH]c2=O)ccc1F`: the Activity at Stromelysin-2 [1] was found to be 7.1%; on Collagenase 3 [2], 1.4%. The IC50 at Stromelysin-2 [3] (read-out: IC50) is 243 nM; at Stromelysin-2 [3] (read-out: pIC50 (converted)), 186 to 589 nM; on Collagenase 3 [4] (read-out: IC50), 89 nM; at Collagenase 3 [4] (read-out: pIC50 (converted)) it was 70.8 to 110 nM.

Turning to `COc1cc(CNC(=O)C#Cc2cn(Cc3ccc(C(=O)NCC(=O)O)cc3)c(=O)[nH]c2=O)ccc1F`, the Activity at Stromelysin-2 [1] was 68.6%; at Collagenase 3 [2], 5.1%.

On to `COC(=O)CNC(=O)c1ccc(Cn2cc(C#CC(=O)NCc3ccc(F)c(OC)c3)c(=O)[nH]c2=O)cc1`, for which the results for the Activity at Stromelysin-2 [1] and at Collagenase 3 [2] were 52.8% and 12.2%, respectively.

Consider `COc1cc(CNC(=O)C#Cc2cn(Cc3ccc(C(=O)NCCO)cc3)c(=O)[nH]c2=O)ccc1F`, for which the Activity on Stromelysin-2 [1] is 14.2%; on Collagenase 3 [2], 2.6%. The IC50 was 347 nM at Stromelysin-2 [3] (read-out: IC50), 275 to 398 nM at Stromelysin-2 [3] (read-out: pIC50 (converted)), 58 nM at Collagenase 3 [4] (read-out: IC50) and 44.7 to 72.4 nM at Collagenase 3 [4] (read-out: pIC50 (converted)).

Take `COC(=O)[C@H](CO)NC(=O)c1ccc(Cn2cc(C#CC(=O)NCc3ccc(F)c(OC)c3)c(=O)[nH]c2=O)cc1`: the Activity at Stromelysin-2 [1] came to 21.9%; at Collagenase 3 [2], 3.9%.

On to `COc1cc(CNC(=O)C#Cc2cn(Cc3ccc(S(=O)(=O)NC(C)(C)C)cc3)c(=O)[nH]c2=O)ccc1F`, for which the Activity on Stromelysin-2 [1] was 6.9%; on Collagenase 3 [2] it was 1.7%. Besides, the IC50 was 131 nM at Stromelysin-2 [3] (read-out: IC50), 51.3 to 141 nM at Stromelysin-2 [3] (read-out: pIC50 (converted)), 26 nM on Collagenase 3 [4] (read-out: IC50) and 12 to 20.9 nM at Collagenase 3 [4] (read-out: pIC50 (converted)).

On to `O=C(O)CCCOc1cccc(CNC(=O)C#Cc2cn(Cc3ccc(C(=O)O)cc3)c(=O)[nH]c2=O)c1`, for which the IC50 at Stromelysin-2 [3] (read-out: IC50) was determined as 8400 nM.

For the origin of these results see ChEMBL document CHEMBL4028865, “Targeted Polypharmacology: Discovery of a Highly Potent Non-Hydroxamate Dual Matrix Metalloproteinase (MMP)-10/-13 Inhibitor” (J Med Chem, 2017).
